In ChEMBL document CHEMBL1121551, “Amino acid and dipeptide derivatives of daunorubicin. 2. Cellular pharmacology and antitumor activity on L1210 leukemic cells in vitro and in vivo” (1980):

Tests used:
Mus musculus [1] = experiment: Chemotherapeutic activity was evaluated by measuring mean tumor diameter on day 8 at 11 mg/kg/day, iv
Mus musculus [2] = experiment: Chemotherapeutic activity was evaluated by measuring percent change in weight on day 8 at 10 mg/kg/day, sc; type: functional
Outline: (§1)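 Drugs were given iv on days 1 and 2 at the stated daily dose. Average tumor diameter was estimated daily with calipers, and body weight change was recorded on day 8. Results from several experiments are given as mean ± SD.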

Mus musculus [3] = experiment: Chemotherapeutic activity was evaluated by measuring percent change in weight on day 8 at 12(mg/kg)/day, sc; type: functional
Mus musculus [4] = experiment: Chemotherapeutic activity was evaluated by measuring percent change in weight on day 8 at 10 mg/kg/day, iv; type: functional
Outline: (§2)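 Female DBA2 mice were inoculated iv on day 0 with 10^4 L1210 leukemic cells. Drugs were given iv on days 1 and 2 at the stated daily dose. Percent body weight change was recorded on day 8, and weight loss served as the index of general toxicity.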

Mus musculus [5] = experiment: Chemotherapeutic activity was evaluated by measuring mean tumor diameter on day 12 at 12(mg/kg)/day, sc; type: functional
Mus musculus [6] = experiment: Chemotherapeutic activity was evaluated by measuring mean tumor diameter on day 12 at 11 mg/kg/day, iv
Mus musculus [7] = experiment: Chemotherapeutic activity was evaluated by measuring the percent increase in life span of female DBA2 mice subcutaneously inoculated with L1210 leukemia at 12(mg/kg)/day, sc; type: functional
Mus musculus [8] = experiment: Chemotherapeutic activity was evaluated by measuring percent change in weight on day 8 at 12(mg/kg)/day, iv; type: functional
Outline: as §2

Mus musculus [9] = experiment: Chemotherapeutic activity was evaluated by measuring number of survivors on day 30 / total number of mice at 12(mg/kg)/day, iv; 6/34; type: functional
Outline: (§3)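 Female DBA2 mice given 10^4 L1210 cells iv on day 0; cells harvested from a 6- to 8-day-old ascitic L1210 form. Drug given iv on days 1 and 2 at the stated daily dose. Read-outs are % increase in life span and the number of mice alive on day 30 over the total.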

Mus musculus [10] = experiment: Chemotherapeutic activity was evaluated by measuring the percent increase in life span of female DBA2 mice intravenously inoculated with L1210 leukemia at 11 mg/kg/day, iv; type: functional
Outline: as §3

Mus musculus [11] = experiment: Chemotherapeutic activity was evaluated by measuring number of survivors on day 30 / total number of mice at 11 mg/kg/day, sc; 3/37; type: functional
Mus musculus [12] = experiment: Chemotherapeutic activity was evaluated by measuring the percent increase in life span of female DBA2 mice intravenously inoculated with L1210 leukemia at 10 mg/kg/day, iv; type: functional
Outline: as §3

Mus musculus [13] = experiment: Chemotherapeutic activity was evaluated by measuring mean tumor diameter on day 12 at 10 mg/kg/day, iv
Mus musculus [14] = experiment: Chemotherapeutic activity was evaluated by measuring number of survivors on day 30 / total number of mice at 11 mg/kg/day, iv; 0/37; type: functional
Outline: as §3

Mus musculus [15] = experiment: Chemotherapeutic activity was evaluated by measuring number of survivors on day 30 / total number of mice at 10 mg/kg/day, iv; 0/18; type: functional
Outline: as §3

Mus musculus [16] = experiment: Chemotherapeutic activity was evaluated by measuring percent change in weight on day 8 at 11 mg/kg/day, iv; type: functional
Outline: as §2

Mus musculus [17] = experiment: Percent increase in life span of female DBA2 mice subcutaneously inoculated with L1210 leukemia at 10 mg/kg/day, iv
Mus musculus [18] = experiment: Chemotherapeutic activity was evaluated by measuring number of survivors on day 30 / total number of mice at 12(mg/kg)/day, sc; 3/36; type: functional
Mus musculus [19] = experiment: Chemotherapeutic activity was evaluated by measuring the percent increase in life span of female DBA2 mice intravenously inoculated with L1210 leukemia at 12(mg/kg)/day, iv; type: functional
Outline: as §3

Mus musculus [20] = experiment: Percent increase in life span of female DBA2 mice subcutaneously inoculated with L1210 leukemia at 11 mg/kg/day, iv
Mus musculus [21] = experiment: Chemotherapeutic activity was evaluated by measuring percent change in weight on day 8 at 11 mg/kg/day, sc; type: functional
Outline: as §1

Mus musculus [22] = experiment: Chemotherapeutic activity was evaluated by measuring mean tumor diameter on day 8 at 10 mg/kg/day, iv
Mus musculus [23] = experiment: Chemotherapeutic activity was evaluated by measuring number of survivors on day 30 / total number of mice at 10 mg/kg/day, sc; 0/58; type: functional
Mus musculus [24] = experiment: Chemotherapeutic activity was evaluated by measuring percent change in weight on day 8 at 50(mg/kg)/day, iv; type: functional
Outline: as §2

Mus musculus [25] = experiment: Percent increase in life span of female DBA2 mice subcutaneously inoculated with L1210 leukemia at 66 mg/kg/day, iv
Mus musculus [26] = experiment: Chemotherapeutic activity was evaluated by measuring number of survivors on day 30 / total number of mice at 60 mg/kg/day, sc; 0/18; type: functional
Mus musculus [27] = experiment: Chemotherapeutic activity was evaluated by measuring mean tumor diameter on day 12 at 66 mg/kg/day, iv
Mus musculus [28] = experiment: Chemotherapeutic activity was evaluated by measuring percent change in weight on day 8 at 60 mg/kg/day, sc; type: functional
Outline: as §1

Mus musculus [29] = experiment: Chemotherapeutic activity was evaluated by measuring number of survivors on day 30 / total number of mice at 50(mg/kg)/day, iv; 0/7; type: functional
Outline: as §3

Mus musculus [30] = experiment: Chemotherapeutic activity was evaluated by measuring mean tumor diameter on day 8 at 60 mg/kg/day, iv
Mus musculus [31] = experiment: Chemotherapeutic activity was evaluated by measuring the percent increase in life span of female DBA2 mice intravenously inoculated with L1210 leukemia at 50(mg/kg)/day, iv; type: functional
Outline: as §3

Mus musculus [32] = experiment: Chemotherapeutic activity was evaluated by measuring number of survivors on day 30 / total number of mice at 66 mg/kg/day, sc; 0/9; type: functional
Mus musculus [33] = experiment: Chemotherapeutic activity was evaluated by measuring mean tumor diameter on day 8 at 66 mg/kg/day, iv
Mus musculus [34] = experiment: Chemotherapeutic activity was evaluated by measuring percent change in weight on day 8 at 66 mg/kg/day, sc; type: functional
Outline: as §1

Mus musculus [35] = experiment: Percent increase in life span of female DBA2 mice subcutaneously inoculated with L1210 leukemia at 60 mg/kg/day, iv

COc1cccc2c1C(=O)c1c(O)c3c(c(O)c1C2=O)C[C@@](O)(C(C)=O)C[C@@H]3O[C@H]1C[C@H](N)[C@H](O)[C@H](C)O1 [DAUNORUBICIN]
Diameter (Mus musculus [1]): 0.4 mm
Weight change (Mus musculus [2]): -4.3%
Weight change (Mus musculus [3]): -6.3%
Weight change (Mus musculus [4]): -1.1%
Diameter (Mus musculus [5]): 2 mm
Diameter (Mus musculus [6]): 2.9 mm
Increase in life-span (Mus musculus [7]): 83%
Weight change (Mus musculus [8]): -8.4%
Survivors (Mus musculus [9]): 6
Increase in life-span (Mus musculus [10]): 66%
Survivors (Mus musculus [11]): 3
Increase in life-span (Mus musculus [12]): 42%
Diameter (Mus musculus [13]): 4.1 mm
Survivors (Mus musculus [14]): 0
Survivors (Mus musculus [15]): 0
Weight change (Mus musculus [16]): -3.2%
Increase in life-span (Mus musculus [17]): 65%
Survivors (Mus musculus [18]): 3
Increase in life-span (Mus musculus [19]): 123%
Increase in life-span (Mus musculus [20]): 67%
Weight change (Mus musculus [21]): -5.9%
Diameter (Mus musculus [22]): 0.3 mm
Survivors (Mus musculus [23]): 0

COc1cccc2c1C(=O)c1c(O)c3c(c(O)c1C2=O)C[C@@](O)(C(C)=O)C[C@@H]3O[C@H]1C[C@H](NC(=O)[C@H](C)N)[C@H](O)[C@H](C)O1
Weight change (Mus musculus [24]): -4.4%
Increase in life-span (Mus musculus [25]): 61%
Survivors (Mus musculus [26]): 0
Diameter (Mus musculus [27]): 4.2 mm
Weight change (Mus musculus [28]): -5.9%
Survivors (Mus musculus [29]): 0
Diameter (Mus musculus [30]): 1.3 mm
Increase in life-span (Mus musculus [31]): 14%
Survivors (Mus musculus [32]): 0
Diameter (Mus musculus [33]): 0 mm
Weight change (Mus musculus [34]): -8.5%
Increase in life-span (Mus musculus [35]): 37%
